Source: PubChem
Shown are actives, neighbours in structure and some others; about 2.3% of the full set was active somewhere.
CHT inh – inhibitors of human choline transporter CHT; actives 0.86% (n = 310,000); B-score at 10 µM; CHT-expressing cells, membrane potential dye, choline response; hits give low values;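 active = B-score over 3 SD under the library average, and starting fluorescence ratio not unusually high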;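 also: choline stimulus applied at its EC90 after an EC20 pre-addition; B-score computed on integrated fluorescence ratio after choline addition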
GalR3 antag – antagonists of human GalR3; O60755; inhibition, % at 3 µM; HEK293 GalR3-CNG cAMP membrane potential fluorescence; galR3 body fused to GalR1 C-terminus; actives 0.44% (n = 360,000);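 active = inhibition above the screen-wide average plus 3 SD, cut at about 13% in these data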;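 also: forskolin and galanin both at EC90 stimulate the cells; cAMP rise reported by CNG channel membrane potential dye signal; 0% = forskolin plus galanin with DMSO and 100% = forskolin alone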
NR2E3 ag-1 – agonists of human NR2E3 nuclear receptor; Q9Y5X4; CHO-S Gal4-NCOR/VP16-NR2E3 two-hybrid, luciferase; inhibition of corepressor binding, % at 3.98 µM; actives 0.35% (n = 360,000);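 active = inhibition above the mean of all tested compounds plus 3 SD, cut at about 70% in these data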;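 also: 0% = DMSO with NR2E3 transfected cells and 100% = cells lacking NR2E3 construct; higher means lower luciferase signal from less NR2E3 corepressor binding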
Target sequence (Q9Y5X4 whole entry, looked up, the tested form may be a part): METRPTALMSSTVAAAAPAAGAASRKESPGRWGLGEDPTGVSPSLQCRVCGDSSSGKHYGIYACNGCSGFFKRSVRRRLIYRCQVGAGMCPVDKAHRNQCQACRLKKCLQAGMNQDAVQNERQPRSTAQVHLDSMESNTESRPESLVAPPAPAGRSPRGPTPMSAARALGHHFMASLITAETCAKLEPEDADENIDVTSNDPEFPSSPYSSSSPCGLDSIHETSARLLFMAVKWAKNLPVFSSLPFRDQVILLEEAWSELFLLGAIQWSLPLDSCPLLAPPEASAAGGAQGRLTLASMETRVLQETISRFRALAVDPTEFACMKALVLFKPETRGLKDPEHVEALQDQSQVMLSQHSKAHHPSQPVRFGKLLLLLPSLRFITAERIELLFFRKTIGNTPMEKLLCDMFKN
CHT allo act – allosterically activates the human high affinity choline transporter. CHT-expressing cells, membrane potential dye, choline EC20; hits give high values; LV-AA mutant CHT in HEK293 cells. B-score at 10 µM. actives 0.49% (n = 310,000). AID 488977;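 active = initial fluorescence not abnormally high and integrated response B-score, plate-corrected, over 3 SD above library mean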
NR2E3 ag-2 – NR2E3 (human) agonism; Q9Y5X4; GST-NR2E3/biotin-RetCOR TR-FRET, 1536-well; inhibition of corepressor binding, % at 4.78 µM; actives 0.12% (n = 320,000);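 active = percent inhibition above the cutoff of mean plus 3 SD of all tested compounds, set per screening campaign, cut at about 20% in these data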;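 also: 0% = DMSO wells and 100% = biotin wells as full block of FRET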
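system = GST-tagged NR2E3 plus biotinylated RetCOR corepressor | input = 1.35 nM GST-NR2E3 | also added = 7 nM biotin-RetCOR | schedule = 5 h incubation at 4 °C | measured by = TR-FRET with europium anti-GST and streptavidin-D2, 340 nm excitation | read-out = percent loss of FRET ratio relative to control wells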
COUP-TFII inh – blocks human COUP-TFII nuclear receptor; HEK293T NGFI-A luciferase reporter, luminescence; P24468; AID 686940; actives 0.7% (n = 370,000); inhibition, % at 8.6 µM;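 active = inhibition above a per-plate cutoff, mean inhibition of test wells between control levels plus 3 SD, cut at about 38% in these data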;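 also: cells cotransfected with COUP-TFII expression vector driving the NGFI-A reporter; 0% = median of COUP-TF2 test wells and 100% = reporter-only cells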
NR2E3 ag confirm – NR2E3 agonism confirmed in two-hybrid assay; inhibition, % at 3.98 µM; actives 51% (n = 2,300); shares compounds with NR2E3 ag-1; CHO-S mammalian two-hybrid NR2E3-NCOR, luciferase luminescence;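 active = average inhibition above a cutoff equal to the mean inhibition of all tested compounds plus one SD, cut at about 70% in these data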;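 also: 0% = DMSO in NR2E3 cells and 100% = DMSO in cells lacking NR2E3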
VP16 counter – reduces GAL4-VP16 reporter signal in NR2E3 counterscreen; CHO-S GAL4-VP16 luciferase reporter, luminescence; AID 624379; inhibition, % at 3.98 µM; actives 29% (n = 2,300); shares compounds with NR2E3 ag-1;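 active = mean inhibition above a cutoff equal to the average over all tested compounds plus one standard deviation, cut at about 70% in these data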;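 also: luciferase from a UAS reporter driven by GAL4-VP16 transactivation; 0% = DMSO with VP16-transfected cells and 100% = DMSO with cells lacking VP16; higher means less reporter light so more repression of VP16 activity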
An asterisk follows results filed as active.

COc1ccccc1COC(=O)c1cccc(S(=O)(=O)N(C)Cc2ccccc2)c1 was read as COUP-TFII inh -4.
Screening Cc1ccc(C)c(S(=O)(=O)N2CCN(C(=O)C3CCN(c4ncnc5sc(C)c(C)c45)CC3)CC2)c1 returned CHT inh inactive, GalR3 antag -5, NR2E3 ag-1 78*, CHT allo act inactive, NR2E3 ag-2 3, COUP-TFII inh 10, NR2E3 ag confirm 67 and VP16 counter 63.
For O=C1NC(=O)C(c2ccc(F)cc2)N1 (stereo not given) the results were CHT inh inactive, GalR3 antag -4, NR2E3 ag-1 107*, CHT allo act inactive, NR2E3 ag-2 4, COUP-TFII inh -9, NR2E3 ag confirm -5 and VP16 counter 7.
For Cc1ccc2c(ccc[n+]2CC(=O)c2ccccc2)c1 the results were CHT inh inactive, GalR3 antag -9, NR2E3 ag-1 -5, CHT allo act inactive, NR2E3 ag-2 -4 and COUP-TFII inh 14.
`O=C1C=CC2(C=C1)O[C@H](Cc1ccccc1)[C@@H](Cc1ccccc1)O2` gave GalR3 antag 0, NR2E3 ag-1 100*, COUP-TFII inh 100*, NR2E3 ag confirm 100* and VP16 counter 68.
For Cc1c(/C(O)=C2/C(=O)C(=O)N(CCN3CCOCC3)C2c2cccnc2)cnn1-c1ccccc1 (stereo not given) the results were CHT inh inactive, GalR3 antag -3, NR2E3 ag-1 -11, CHT allo act inactive, NR2E3 ag-2 0 and COUP-TFII inh -17.
O=S(=O)(Nc1ccc(F)cc1Cl)c1ccc(-c2cnc(C3CC3)o2)cc1 was read as CHT inh inactive, GalR3 antag 5, NR2E3 ag-1 71*, CHT allo act inactive, NR2E3 ag-2 -2, COUP-TFII inh 5, NR2E3 ag confirm 66 and VP16 counter 46.
COc1ccccc1NS(=O)(=O)c1ccc2oc(SC(C)C(=O)N3CCNC3=O)nc2c1 (stereo not given) was read as GalR3 antag -2, NR2E3 ag-1 56, NR2E3 ag-2 2, COUP-TFII inh 26, NR2E3 ag confirm 6 and VP16 counter 22.
For CCCCNC(=O)C[C@H]1C[C@@]2(C(=O)OC)C(=C[C@H](COCc3ccccc3)O[C@@H]2C)N(CCc2ccc(OC)c(OC)c2)C1=O the results were COUP-TFII inh -11.
Screening COc1ccc(S(=O)(=O)Nc2ccc3c(c2)n(C)c(=O)n3C)cc1F returned CHT inh inactive, GalR3 antag -11, NR2E3 ag-1 74*, CHT allo act inactive, NR2E3 ag-2 -1, COUP-TFII inh -9, NR2E3 ag confirm 11 and VP16 counter 19.
`CSc1ccc(CN2C(=O)C(F)(F)Oc3c(C(C)=O)cccc32)cc1` gave NR2E3 ag-1 49, NR2E3 ag confirm 44 and VP16 counter 53.
`FC(F)(F)c1ccc(/C=N/NC(=S)NC2CCCCC2)cc1` gave CHT inh inactive, GalR3 antag -6, NR2E3 ag-1 -29, CHT allo act inactive, NR2E3 ag-2 1 and COUP-TFII inh 10.
Screening O=C1C=CC2(O[C@H](c3ccccc3)[C@@H](c3ccccc3)O2)[C@H](Sc2ccccc2O)C1 returned GalR3 antag 16*, NR2E3 ag-1 68, COUP-TFII inh 87*, NR2E3 ag confirm 92* and VP16 counter 49.
For Cn1cccc1C(=O)N1CCN(S(=O)(=O)c2cccs2)CC1 the results were COUP-TFII inh 6.
`CCOc1cccc(C2C(C(=O)c3ccc(C)o3)=C(O)C(=O)N2c2nnc(C)s2)c1` (stereo not given) gave GalR3 antag -3, NR2E3 ag-1 -11 and COUP-TFII inh -8.
